Experimental data as given in the EternaBench riboswitch data.

Tested on: MS2 coat protein
Experiment: apparent Kd, MS2 coat protein; higher = weaker binding; RNA-MaP array; theophylline 2 mM where present
Method in brief: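 Two titrations, one without ligand and one with constant ligand, were run with SNAP-549-labelled MS2 coat protein from 0.7 or 1.5 nM, doubling to 3 µM. The targets were designs transcribed by stalled E. coli RNA polymerase on Illumina sequencing-chip clusters, in 100 mM Tris-HCl pH 7.5, 80 mM KCl, 4 mM MgCl2, BSA, DTT, yeast tRNA and Tween-20. The apparent Kd is the median of filtered per-cluster binding-curve fits, with green signal normalised to red-channel RNA signal and control-cluster median Fmax.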

[1] = designed as: ON switch for theophylline, no ligand
[2] = ligand present: theophylline, designed as: ON switch for theophylline
[3] = designed as: OFF switch for theophylline, no ligand
[4] = ligand present: theophylline, designed as: OFF switch for theophylline

| Sequence | apparent Kd [1] [nM] | apparent Kd [2] [nM] | apparent Kd [3] [nM] | apparent Kd [4] [nM] |
| --- | --- | --- | --- | --- |
| ACAUGAGGAUCACCCAUGUAGUGGCACGAUACCAGCUGAUCCCGUGGCCCUUGGCAGCGUCCGGUGUGGUCUGCCGGGAUGGAGC | 23.7 | 28.4 | – | – |
| AUAUCAUAGAGUGAUACCAGACUACAUGAGGAUCACCCAUGUGACAUUUAAAUAUCAUUUGUCCCUUGGCAGCACAUUAAGUACA | – | – | 67.3 | 65.4 |
| ACAACAUGAGGCGAUACCAGAGGCAACAUGAGGAUCACCCAUGUUCACCCAUGUGAUCACCUCCCUUGGCAGCGCACAUGAGGAU | 12.4 | 30 | – | – |
| UCGCAUUGCUGCGAUACCAGACAUGAGGAUCACCCAUGUACCAAGAAAACGUACAUAAAUGUCCCUUGGCAGCGCAGCAAUGCGU | – | – | 443 | 1110 |
| CGUGGUGGGACGGAUACCAGCCACCGCGGCAACGCAACAUGAGGAUCACCCAUGUUGGGUGGCCCUUGGCAGCUGUCCUGCGGCG | 11.5 | 13.4 | – | – |
| AGGAAACAACAUGAGGAUCACCCAUGUGAUACCAGUCAAAUAAAAGACCCUUGGCAGCACACAUGACAUGAGGAUCACCCAUGUA | 31.9 | 77 | – | – |
| GAUGAACUAUAUGAUACCAGACAACAUGAGGAUCACCCAUGUGUAAGUCGUCCUCUGCCUGUCCCUUGGCAGCGUAUAGUUUAUC | – | – | 47.6 | 84 |
| AUAAGUAAUGUCUCGUGUAUUAUUACAGAUACCAGACUAUCCUAUGUCCCUUGGCAGCUGGAUUACAUGAGGAUCACCCAUGUGG | – | – | 43.6 | 35 |
| UGUAUGUGAUUUGAUACCAGACCAACUGGUAAUACAUGAGGAUCACCCAUGUAGAUUUGGGUCCCUUGGCAGCAAAUCGCAUACU | 48 | 11.7 | – | – |
| CGGUUUGUGAUGGAUACCAGCAGAGUGACUGUUUAUCCUGACAUGAGGAUCACCCAUGUGUGCCCUUGGCAGCUGUUGUGGGCUG | – | – | 80.4 | 80.8 |
| UAUAUAUAUAUGGAUACCAGCAGAGAAAACGUUUAUCCUAACAUGAGGAUCACCCAUGUAUGCCCUUGGCAGCUGUAUAUAUAUA | – | – | 24.9 | 32.4 |
| ACAUGAGGAUCACCCAUGUGCAGAACGGAUACCAGCGUCCUGGUACGCCCUUGGCAGCCGGACAUGAGGAUCACCCAUGUGUGGA | – | – | 93.1 | 406 |
| UAUCUUGCGGGCGCCCGCAAGGUUGCGGAUACCAGCGAGAUAAAUCGCCCUUGGCAGCCGAACAUGAGGAUCACCCAUGUCGGAC | 9.99 | 12.7 | – | – |
| UCAUGAGGAUCACCCAUGUGGCGUCUUGAUACCAGACGAGAAGUAGUCCCUUGGCAGCAAAUACAUGAGGAUCACCCAUGUAGGA | – | – | 38.6 | 63.7 |
| AGACAUGAGGAUCACCCAUGUAGUAUGGAUACCAGAUCCAGAUUUAUCCCUUGGCAGCUGUGGUACAGCGUUGCAACGCUCCUAG | – | – | 29.3 | 28.9 |
| AGUAAUCUAUCAGAUACCAGACCCUCUUUAACAUGAGGAUCACCCAUGUCUAUGUUCUACGUCCCUUGGCAGCUGUAAAUGAUAA | 45.9 | 20.9 | – | – |
| UGGUACAUGAGGAUCACCCAUGUUCCAGAUACCAGAUACCCGGUUAUCCCUUGGCAGCUGGUGGUACAUGAGGAUCACCCAUGUG | – | – | 36.1 | 86.7 |
| ACGAACGAUAGCGAUACCAGACGUACAUGAGGAUCACCCAUGUUUUGGGUAAGGUUAAUAGUCCCUUGGCAGCGCUUUAAGUUCG | – | – | 59.6 | 469 |
| AGCCCUGUGCUAGAUACCAGCUACAUGAGGAUCACCCAUGUGCGUCAAGACUGACUGUGUAGCCCUUGGCAGCUACUCGCAUGUA | – | – | 12.6 | 23 |
| UUAUUUAUAAUUGAUACCAGUUUAAUGGCCGCAAAUCCUGACAUGAGGAUCACCCAUGUAAGCCCUUGGCAGCGGUUAUGGGUUU | – | – | 21 | 21.1 |
| AUAAUGGGUUUCGGACUAUCAUGGAAUGAUACCAGAUACUUAGAAAUCCCUUGGCAGCAUGAGGACAUGAGGAUCACCCAUGUAU | – | – | 57.9 | 61.5 |
| GGCUGUUGCGAUUUGAAGCGGCAGCGUGAUACCAGAUGUAAGAGCGUCCCUUGGCAGCACGUUUACAUGAGGAUCACCCAUGUCA | 106 | 60 | – | – |
